Scp-1 inhibitor: Scp-1 phosphatase inhibitors, primary screen, biochemical, colorimetric, uHTS; Carboxy-terminal domain RNA polymerase II polypeptide A small phosphatase 1 (Homo …; Recombinant Scp1, phosphopeptide, malachite green phosphate absorbance; inhibition, % at 20 µM; 340,000 tested, 0.88% active; AID 493091, 2011;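 active = inhibition above about 50% at 20 µM, limit read from the data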;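 also: plate controls were DMSO wells with enzyme for no effect and wells lacking enzyme for full effect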
Target sequence (Q9GZU7 76-261 limits assumed): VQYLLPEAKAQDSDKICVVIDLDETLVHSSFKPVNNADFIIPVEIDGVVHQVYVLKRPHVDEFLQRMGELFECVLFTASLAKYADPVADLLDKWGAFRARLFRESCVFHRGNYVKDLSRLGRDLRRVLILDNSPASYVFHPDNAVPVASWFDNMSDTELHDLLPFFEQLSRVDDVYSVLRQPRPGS
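Test system – truncated SCP-1 phosphatase (76-261aa) · Reagent – Phosphorylated 17-residue peptide substrate · Incubation – 45 min room-temperature reaction, 5 min colour, 30 min stabiliser · Detection – colorimetric phosphate reagent with accelerator and stabiliser, absorbance at 630 nm · Measure – % inhibition at 20 µM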
LMPTP inh: LMPTP phosphatase inhibitors, primary screen, biochemical, fluorescence intensity, uHTS | Low molecular weight phosphotyrosine protein phosphatase (Homo sapiens), P24666 | recombinant LMPTP-A, OMFP fluorogenic substrate | inhibition, % at 20 µM | 360,000 tested, 0.22% active | AID 651560, 2012;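 active = compounds that cut the enzyme signal by at least half of the control window in the single-dose screen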;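 also: plate controls were DMSO wells with enzyme plus substrate for no effect and substrate without enzyme for full effect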
Target sequence (P24666 whole entry, looked up): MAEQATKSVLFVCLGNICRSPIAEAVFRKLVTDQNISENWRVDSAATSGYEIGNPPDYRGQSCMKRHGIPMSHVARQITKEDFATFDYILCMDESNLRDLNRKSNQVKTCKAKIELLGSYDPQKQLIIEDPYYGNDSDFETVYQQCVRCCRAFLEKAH
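test system = LMPTP-A | amount = 0.625 nM LMPTP-A final | reagent = fluorogenic phosphatase substrate OMFP at 400 µM final | incubation = 50 min at room temperature | benchmarks = no-enzyme low control, uninhibited high control | medium = Bis-Tris pH 6.0, DTT, detergent | signal = fluorescence intensity of OMFP turnover product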
DNMT1 block: human DNMT1 methyltransferase inhibitors, primary screen, biochemical, molecular beacon, fluorescence, HinP1I cleavage, uHTS. inhibition (reported as % activation of signal), % at 10 µM. 360,000 tested, 0.83% active. DNA (cytosine-5)-methyltransferase 1 (Homo sapiens), P26358. AID 588458, 2011; in the data active = inhibition above about 50%
STEP block: STEP phosphatase inhibitors, primary screen, biochemical, fluorescence intensity, uHTS; Tyrosine-protein phosphatase non-receptor type 5 (Homo sapiens), P54829; recombinant STEP, OMFP fluorogenic substrate; inhibition, % at 20 µM; 360,000 tested, 0.25% active;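 active = inhibition at 20 µM, scaled per plate between control wells, above about 37%, limit read from the data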;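 also: 0% = DMSO with enzyme and substrate and 100% = substrate only without enzyme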
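Assay system: isolated STEP enzyme. Buffer or medium: pH 6.0 Bis-Tris with DTT and Tween 20. Also added: fluorogenic phosphatase substrate OMFP at 25 µM final. Dosing: 20 µM, 1% DMSO. Timing: 20 min reaction, room temperature, in the dark. Measured by: fluorescence intensity, excitation 480 nm, emission 540 nm. Evaluation: normalized % inhibition.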
SUMO1 PPI mod: modulators of SUMO1 protein-protein interactions, primary screen, biochemical, uHTS; SUMO1 binding to a labelled peptide, TR-FRET, 1 h; inhibition, % at 20 µM; 360,000 tested, 0.33% active; AID 602429, 2012; in the data active = inhibition above about 37%
Target sequence (P63165 whole entry, looked up): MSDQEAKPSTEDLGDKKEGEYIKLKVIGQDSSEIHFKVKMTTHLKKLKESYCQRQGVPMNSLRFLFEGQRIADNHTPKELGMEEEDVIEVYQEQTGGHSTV
DNMT1 inh conf: DNMT1 methyltransferase inhibitor retest, confirmation, biochemical, molecular beacon, fluorescence, single concentration | shares compounds with DNMT1 block | DNMT1 molecular beacon HinP1I cleavage | inhibition, % at 10 µM | 2,300 tested, 8% active | AID 602385, 2012;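 active = average inhibition of at least 30% in the single-concentration confirmation test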
DNMT1 interf: beacon fluorescence artifact counter-screen; shares compounds with DNMT1 block; DNMT1 molecular beacon spectral interference counterscreen, fluorescence 485/520; activation (fluorescence interference), % at 10 µM; 2,300 tested, 1% active; AID 602387;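 active = activation of at least 30% at 10 µM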;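 also: DNMT1 catalytic domain with a HinP1I cleavage step and a FAM/dabcyl DNA beacon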
Active calls of the source: *. Only some compounds are listed: those with a hit (about 1.7% of all), similar ones and a draw of the others.

For Nc1cc(S(=O)(=O)Nc2ccccc2Cl)ccc1N1CCOCC1 the results were Scp-1 inhibitor -5, LMPTP inh 0, DNMT1 block -3, STEP block 1 and SUMO1 PPI mod 2.
O=C(CSc1ccccc1F)NC(=O)NC1CCCC1 was read as LMPTP inh -3, DNMT1 block -3, STEP block 2 and SUMO1 PPI mod -2.
`CCn1c(C)[n+](Cc2ccccc2)c2ccc(Cl)cc21` gave Scp-1 inhibitor 1, LMPTP inh 1, DNMT1 block -1, STEP block -1 and SUMO1 PPI mod -2.
Screening Cc1nn(CCO)c2nc(-c3cccs3)cc(C(F)(F)F)c12 returned Scp-1 inhibitor 2, LMPTP inh 0, DNMT1 block 60*, STEP block -1, SUMO1 PPI mod -10, DNMT1 inh conf 3 and DNMT1 interf 5.
For CC12CCC3c4ccc(O)c([N+](=O)[O-])c4CCC3C1CCC2=O (centres undefined) the results were LMPTP inh 31, DNMT1 block 78*, STEP block -2, SUMO1 PPI mod -8, DNMT1 inh conf 7 and DNMT1 interf 6.
`COC(=O)Cn1c(=NC(=O)c2sc3ccccc3c2Cl)sc2cc(S(N)(=O)=O)ccc21` gave Scp-1 inhibitor 1, LMPTP inh 33, DNMT1 block 66*, STEP block 4, SUMO1 PPI mod -5, DNMT1 inh conf 3 and DNMT1 interf -10.
Screening O=C(Nc1cccc(-c2nc3ncccc3o2)c1)c1cc2ccccc2o1 returned Scp-1 inhibitor 3, LMPTP inh 2, DNMT1 block 1, STEP block -3 and SUMO1 PPI mod -2.
For O=C(NC(=S)Nc1cc(S(=O)(=O)N2CCOCC2)ccc1N1CCOCC1)c1ccco1 the results were Scp-1 inhibitor -2, LMPTP inh 0, DNMT1 block 60*, STEP block -1, SUMO1 PPI mod -1, DNMT1 inh conf 3 and DNMT1 interf 3.
Screening O=C(O)C1(Nc2ccc([N+](=O)[O-])cc2[N+](=O)[O-])CCCC1 returned Scp-1 inhibitor 4, LMPTP inh 0, DNMT1 block 7, STEP block -2 and SUMO1 PPI mod -37.
O=C(N/N=C/c1coc2ccccc2c1=O)c1ccncc1 was read as Scp-1 inhibitor -5, LMPTP inh 0, DNMT1 block 0, STEP block 2 and SUMO1 PPI mod -4.
For Cc1cc2cc(CNC(=S)NC3CCCCC3)ccc2n1C the results were Scp-1 inhibitor 4, LMPTP inh 5, DNMT1 block 63*, STEP block 3, SUMO1 PPI mod -7, DNMT1 inh conf 6 and DNMT1 interf 6.
For Cc1ccccc1-n1nnnc1SCC(=O)NCC1(N2CCOCC2)CCCCC1 the results were Scp-1 inhibitor -7, LMPTP inh -2, DNMT1 block 1, STEP block 0 and SUMO1 PPI mod -3.
Screening O=C(O)CN1C(=O)/C(=C/c2ccc(SCc3ccccc3)o2)SC1=S returned Scp-1 inhibitor 59*, LMPTP inh 9, DNMT1 block 76*, STEP block 12, SUMO1 PPI mod 4, DNMT1 inh conf 20 and DNMT1 interf 8.
COc1ccc(CN2C(=O)C(CC(=O)NCCc3ccccn3)CC(C(=O)N3CCOCC3)=C2C)cc1 (centres undefined) was read as LMPTP inh 0, DNMT1 block 2, STEP block -3 and SUMO1 PPI mod 4.
O=C(Nc1ccc(Cl)cc1Cl)c1ccc(Br)o1 was read as Scp-1 inhibitor -14, LMPTP inh 2, DNMT1 block 1, STEP block -2 and SUMO1 PPI mod 0.
Screening COc1ccc(-c2csc(NC(=O)CSc3nc(C)cs3)n2)cc1 returned Scp-1 inhibitor -14, LMPTP inh -3, DNMT1 block -5, STEP block 2 and SUMO1 PPI mod 4.
`O=C(N/N=C/c1cc(Br)c(Br)o1)c1cccnc1` gave Scp-1 inhibitor 21, LMPTP inh 2, DNMT1 block 62*, STEP block 2, SUMO1 PPI mod 3, DNMT1 inh conf 3 and DNMT1 interf 0.
CCCCN1C(=O)/C(=C/C=C2/CC(C)(C)CN2C)SC1=S was read as Scp-1 inhibitor 5, LMPTP inh 17, DNMT1 block 76*, STEP block -33, SUMO1 PPI mod -142, DNMT1 inh conf 81* and DNMT1 interf 85*.
Screening COc1ccc(C)cc1NC(=O)CN(Cc1nnc(-c2ccc(Cl)cc2)o1)C1CCCC1 returned Scp-1 inhibitor -2, LMPTP inh 9, DNMT1 block 59*, STEP block 7, SUMO1 PPI mod 0, DNMT1 inh conf 0 and DNMT1 interf -2.
Screening CC(C)c1ccc(C(=O)N2CCOCC2c2cc(C(=O)Nc3ccccc3)no2)cc1 (centres undefined) returned LMPTP inh 1, DNMT1 block 5, STEP block -2 and SUMO1 PPI mod -1.
`COCCNc1nc(NCc2ccccc2OC)c2sccc2n1` gave LMPTP inh 46, DNMT1 block -2, STEP block 0 and SUMO1 PPI mod 0.
Screening CCOc1cc(/C=C2/C(=N)N3N=C(C)SC3=NC2=O)ccc1OS(=O)(=O)c1ccc(C)cc1 returned Scp-1 inhibitor -9, LMPTP inh 1, DNMT1 block 75*, STEP block -1, SUMO1 PPI mod 19, DNMT1 inh conf 9 and DNMT1 interf 1.
CSc1ccc(C2C(C#N)=C(N)Oc3c2ccc(=O)c2c(C)oc(C)c32)cc1 (centres undefined) was read as Scp-1 inhibitor -7, LMPTP inh 15, DNMT1 block 74*, STEP block 6, SUMO1 PPI mod 22, DNMT1 inh conf 4 and DNMT1 interf 6.
For Nc1c(C(=O)NCc2ccccc2)c2nc3ccccc3nc2n1-c1ccc2c(c1)OCO2 the results were Scp-1 inhibitor -5, LMPTP inh 1, DNMT1 block 56*, STEP block -4, SUMO1 PPI mod 14, DNMT1 inh conf 1 and DNMT1 interf 2.

Source: PubChem
